Experimental data of several laboratories.
Protocols differ between the studies behind these lines.
Target: Serine/threonine-protein kinase Nek3 (NEK3, Homo sapiens, UniProt P51956)
Residues used in one study (P51956 1-506): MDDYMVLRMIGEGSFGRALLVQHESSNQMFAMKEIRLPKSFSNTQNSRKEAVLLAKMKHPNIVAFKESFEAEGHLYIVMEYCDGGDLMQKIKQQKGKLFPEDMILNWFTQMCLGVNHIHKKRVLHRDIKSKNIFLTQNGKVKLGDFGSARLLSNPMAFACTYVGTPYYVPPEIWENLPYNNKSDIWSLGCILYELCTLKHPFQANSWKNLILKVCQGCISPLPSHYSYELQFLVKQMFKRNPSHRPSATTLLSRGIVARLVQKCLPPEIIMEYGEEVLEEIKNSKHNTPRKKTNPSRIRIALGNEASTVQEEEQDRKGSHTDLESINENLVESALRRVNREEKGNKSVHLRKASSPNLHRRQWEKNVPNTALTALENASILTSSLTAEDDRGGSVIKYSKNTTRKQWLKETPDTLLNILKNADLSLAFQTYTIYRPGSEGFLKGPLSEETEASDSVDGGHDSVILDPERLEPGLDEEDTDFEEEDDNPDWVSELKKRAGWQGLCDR

Compound | assay | conditions | measurement | result
CCCCN(CCCC)C(=O)CN1C[C@@H](c2cc(OC)c3c(c2)OCO3)[C@H](C(=O)O)[C@H]1CC(C)(C)CCC | cell-free assay, competition with immobilised ligand | 1 µM | remaining binding | 72.9%
CC(C)(O)[C@H]1CC[C@H](Nc2ccc3ncc(-c4cccc(C(F)(F)F)c4)n3n2)CC1 | enzyme activity, inhibitor | 1 µM | remaining activity | 91%
Nc1c(C(=O)NCc2ccc(C(=O)NCCCC3CCCCC3)cc2)cnn1-c1ccccc1 | cell-free assay, competition with immobilised ligand | 0.1 µM | remaining binding | 100%
Nc1ncnc2occ(-c3ccc(NC(=O)Nc4cc(C(F)(F)F)ccc4F)cc3)c12 | cell-free assay, inhibitor | 20 µM | remaining signal | 63%
Cc1ccc(NC(=O)c2ccc(C)c(C(F)(F)F)c2)cc1C#Cc1nn(C2CCC(O)CC2)c2ncnc(N)c12 (stereo not shown) | cell-free assay | 10 µM | remaining signal | 102%
Nc1cnc(N2CCc3cc(S(=O)(=O)Nc4c(F)cc(Cl)cc4F)cc(N4CCCC4=O)c32)nc1 | cell-free assay, competition with immobilised ligand | 1 µM | remaining binding | 100%
Cn1cnc(Br)c1C1=CN(c2ncnc3[nH]cnc23)CCS1 | enzyme activity, inhibitor, radiometric | 50 nM | inhibition | 14.7%
CN(C)C(=O)Cn1cc(-c2nc([C@@](C)(c3ccc(-c4cnc(N)nc4)cc3)C3CC3)no2)cn1 | cell-free assay, competition with immobilised ligand | 1 µM | remaining binding | 87%
CNC(=O)c1cc(Oc2ccc(NC(=O)Nc3ccc(Cl)c(C(F)(F)F)c3)cc2)ccn1 | cell-free assay | 0.5 µM | remaining signal | 97.2%
CC(C)(C)c1nc(-c2cccc(NS(=O)(=O)c3c(F)cccc3F)c2F)c(-c2ccnc(N)n2)s1 | enzyme activity, inhibitor, radiometric | 1 µM | remaining activity | 85%
O=C(Nc1cnn(-c2csc(C(=O)NC3COC3)c2)c1)Nc1ccccc1Cl | enzyme activity, inhibitor | 5 µM | remaining activity | 103%
c1ccc(CNc2nc(N3CCOc4ccccc43)nc3c2CCCC3)cc1 | target engagement in cells, inhibitor, chemoproteomics | 20 mM | inhibition | 5.9%
N#CCCc1ccc2c(c1)-c1[nH]c3ccc([N+](=O)[O-])cc3c1CC(=O)N2 | cell-free assay | 0.5 µM | remaining signal | 104%
Cc1cc(NC(=O)c2cccc3cc(-c4cccc5[nH]nc(N)c45)ccc23)ccc1F | enzyme activity, inhibitor | 0.1 µM | activity vs control | 83%
Cc1cnc(NC2CCOCC2)nc1-n1cnc(C(=O)NC(CN)c2cc(F)cc(Cl)c2)c1 (stereo not shown) | enzyme activity, inhibitor, radiometric | 1 µM | remaining activity | 65%
CNCc1ccccc1-c1csc([C@@H](C)Nc2nc(C)nc3cc(OC)c(OC)cc23)c1 | cell-free assay, competition with immobilised ligand | 1 µM | remaining binding | 100%
Cc1ccc(C(=O)Nc2ccc(CN3CCN(C)CC3)c(C(F)(F)F)c2)cc1C#Cc1cnc2cccnn12 | enzyme activity, inhibitor | 23.5 nM | remaining activity | 86%
O=C1NC(=O)c2cc(Nc3ccc(F)cc3)c(Nc3ccc(F)cc3)cc21 | cell-free assay | 0.5 µM | remaining signal | 99.1%
CCCCNc1ncc2c(-c3ccc(F)cc3)nn(C[C@H]3CC[C@H](N)CC3)c2n1 | target engagement in cells, inhibitor, chemoproteomics | 20 mM | inhibition | 10.1%
